Experimental data from different studies.
Lines come from different studies, so protocols differ.
OPRM1: Mu-type opioid receptor (OPRM1, Homo sapiens, UniProt P35372)
GRK4: G protein-coupled receptor kinase 4 (GRK4, Homo sapiens, UniProt P32298)

C1=C/COCc2cc(ccc2OCCN2CCCC2)Nc2nccc(n2)-c2cccc(c2)COC/1  remaining binding (eIF-2-alpha kinase GCN2 (EIF2AK4, Homo sapiens, UniProt Q9P2K8, S808G); binding; 0.1 µM): 9.6%
CCN1/C(=C/C(C)=O)Sc2ccc(F)cc21  inhibition (OPRM1; ligand displacement; radioligand; 10 µM): 0.11%
CCCCC(=O)Nc1ccc(-c2ccc3ncn(CCC)c(=O)c3c2)cn1  remaining binding (Ephrin type-A receptor 6 (EPHA6, Homo sapiens, UniProt Q9UF33); binding; competition with immobilised ligand; 0.5 µM): 100%
COc1ccc2oc(-c3ccc4nc(N)oc4c3)c/c(=N\c3ccccc3NC(=O)CCN)c2c1  remaining binding (Protein kinase C alpha type (PRKCA, Homo sapiens, UniProt P17252); binding; 1 µM): 100%
Cc1cc(O)c(-c2ccc([C@@H](C)CN(C)C)cc2)c2c1[nH]c(=O)c1sccc12  inhibition (SRSF protein kinase 1 (SRPK1, Homo sapiens, UniProt Q96SB4); enzyme activity; inhibitor; 0.1 µM): 1.88%
C[C@]1(O)CCCN(c2nc(Nc3ccc(S(=O)(=O)N[C@H]4CC[C@H](CN5CCN(c6ccc(C7CCC(=O)NC7=O)cc6F)CC5)CC4)cc3Cl)ncc2C(F)(F)F)C1 (stereo partly shown)  remaining binding (GRK4; binding; competition with immobilised ligand; 1 µM): 93%
C#Cc1cc(-c2cc(Nc3nc(N[C@@H](C)c4ccc(F)cn4)ncc3Cl)n[nH]2)ccc1C=O  inhibition (cGMP-dependent protein kinase 1 (PRKG1, Homo sapiens, UniProt Q13976); enzyme activity; inhibitor; 0.2 µM): 3.89%
Cc1cc(S(=O)(=O)N[C@H]2CC[C@H](CN3CCN(c4ccc(C5CCC(=O)NC5=O)cc4F)CC3)CC2)ccc1Nc1ncc(C(F)(F)F)c(N2CCC[C@](C)(O)C2)n1 (stereo partly shown)  remaining binding (GRK4; binding; competition with immobilised ligand; 1 µM): 89%
Cc1cc(F)cc2c(CCC(=O)N[C@@H]3C(=O)NC[C@H]3O)c(-c3ccc(F)cc3)[nH]c12  inhibition (OPRM1; cell-free assay; 10 µM): 5%
NC/C(=C\F)COc1cccc(Cn2c(=S)[nH]c(=O)c3[nH]cnc32)c1  inhibition (OPRM1; ligand displacement; radioligand; 10 µM): < 50%
